Drawing on ChEMBL document CHEMBL1147385, “Kinase inhibitors from Polygonum cuspidatum” (J Nat Prod, 1993), this text covers IC50 for eight molecules.

Assay [1] is described as follows: Inhibition of bovine thymus p56LCK. Set-up: species or system Bos taurus. Summed up: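 Partially purified p56lck from bovine thymus (through butyl-agarose step). Compounds were dissolved in DMSO, with 8% DMSO present in all assays. Emodin served as reference compound.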
The target in the next assay is Protein kinase C (PKC). Nature of the assay: Inhibition of rat brain PKC. Summed up: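 Rat brain PKC, partially purified and mainly alpha/beta isoforms, acting on lysine-rich histone (30 μg). Partial activation by phosphatidylserine 8 μg/ml plus TPA 3 nM, no calcium, EGTA present, 20 mM Tris-Cl pH 7.4. Run 10 min at 30°, duplicates. Samples spotted on P81 paper, Cerenkov counted, no-enzyme blanks subtracted. IC50 from logarithmic interpolation over ten-fold dilutions, 0.16–160 μg/ml.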

In brackets after ≈: the same amount, converted by molar mass. A value given as a limit tells only on which side of the number the result lay.

Turning to `OC[C@H]1O[C@@H](Oc2cc(O)cc(/C=C/c3ccc(O)cc3)c2)[C@H](O)[C@@H](O)[C@@H]1O` [PICEID], the IC50 (in assay [1]; on Protein kinase C (PKC)) was 2 ×10² ug/ml in each case.

In the case of `Oc1ccc(/C=C/c2cc(O)cc(O)c2)cc1` [RESVERATROL], the IC50 was found to be 6 ×10¹ ug/ml in assay [1] and 4 ×10¹ ug/ml against Protein kinase C (PKC).

On to `OC[C@H]1O[C@@H](Oc2ccc(/C=C\c3cc(O)cc(O)c3)cc2)[C@H](O)[C@@H](O)[C@@H]1O`, for which the results for the IC50 (in assay [1]; on Protein kinase C (PKC)) were greater than 8 ×10² ug/ml and 6 µg/mL (≈ 15.4 µM), respectively.

With `Oc1ccc(/C=C\c2cc(O)cc(O)c2)cc1` [CIS-RESVERATROL], the IC50 in assay [1] was determined as 5 ×10¹ ug/ml; against Protein kinase C (PKC) it was 3 ×10¹ ug/ml.

Regarding `CN1CCN(CCCN2c3ccccc3Sc3ccc(C(F)(F)F)cc32)CC1` [TRIFLUOPERAZINE], the IC50 at Protein kinase C (PKC) is 30 µg/mL (≈ 73.6 µM).

`OC[C@H]1O[C@@H](Oc2cc(O)cc(/C=C\c3ccc(O)cc3)c2)[C@H](O)[C@@H](O)[C@@H]1O` [Z-PICEID]: the IC50 in assay [1] turned out to be 5 ×10² ug/ml; on Protein kinase C (PKC), 2 ×10² ug/ml.

As to `OC[C@H]1O[C@@H](Oc2ccc(/C=C/c3cc(O)cc(O)c3)cc2)[C@H](O)[C@@H](O)[C@@H]1O` [GOB C], the IC50 in assay [1] was 2 ×10² ug/ml; on Protein kinase C (PKC), 3 µg/mL (≈ 7.68 µM).

The molecule `Cc1cc(O)c2c(c1)C(=O)c1cc(O)cc(O)c1C2=O` [EMODIN] gave an IC50 in assay [1] of 10 µg/mL (≈ 37 µM).
